ChEMBL document CHEMBL4819095, “Development of ciclesonide analogues that block SARS-CoV-2 RNA replication” (Bioorg Med Chem Lett, 2021)
Activity calls are given as the source filed them. No cut-off for these calls is given here.

Columns and labels:
[1] = test system: SARS-CoV-2; assay: Antiviral activity against SARS-CoV-2 JPN/TY/WK-251 infected in African Green monkey Vero E6 cells expressing TMPRSS2 assessed as reduction in viral plaques incubated for 18 hrs by plaque reduction assay; type: functional, organism-based; conditions: Severe acute respiratory syndrome coronavirus 2, dose 0.625-80 µM
[2] = test system: SARS-CoV-2; assay: Antiviral activity against SARS-CoV-2 JPN/TY/WK-251 infected in African green monkey Vero E6 cells expressing TMPRSS2 assessed as reduction in viral RNA replication by measuring replication copies assessed per well at 10 uM incubated for 18 hrs by qRT-PCR analysis; type: functional, Severe acute respiratory syndrome coronavirus 2
[3] = test system: Vero C1008; assay: Cytotoxicity against African green monkey Vero E6 cells expressing TMPRSS2 assessed as reduction in cell viability upto 40 uM incubated for 18 hrs by LDH assay; type: cell-based; conditions: chlorocebus sabaeus, vero c1008, 18 h
In short: (§1)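 Vero E6/TMPRSS2 cells exposed for 18 h to compounds at concentrations up to 40 µM. Cytotoxicity read as lactate dehydrogenase (LDH) release. Each independent experiment run in triplicate.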

[4] = test system: Vero C1008; assay: Cytotoxicity against African green monkey Vero E6 cells expressing TMPRSS2 assessed as reduction in cell viability at 40 uM incubated for 18 hrs by LDH assay; type: cell-based; conditions: chlorocebus sabaeus, vero c1008, 18 h; in short: as §1
[5] = test system: Vero C1008; assay: Cytotoxicity against African green monkey Vero E6 cells expressing TMPRSS2 assessed as reduction in cell viability at 20 uM incubated for 18 hrs by LDH assay; type: cell-based; conditions: chlorocebus sabaeus, vero c1008, 18 h; in short: as §1
[6] = Severe acute respiratory syndrome coronavirus 2

Structure (SMILES): C[C@]12C=CC(=O)C=C1CC[C@@H]1[C@@H]2[C@@H](O)C[C@@]2(C)[C@H]1C[C@H]1O[C@@H](C3CCCCC3)O[C@]12C(=O)CCl
- Activity [1]: Dose-Dependent Effect
- Activity [2]: 4.6 10^5No_unit
- Activity [3]: Non-Toxic

Structure (SMILES): CN(C)CC(=O)[C@@]12O[C@H](C3CCCCC3)O[C@@H]1C[C@H]1[C@@H]3CCC4=CC(=O)C=C[C@]4(C)[C@H]3[C@@H](O)C[C@@]12C
- Activity [4]: Toxic

Structure (SMILES): C[C@]12C=CC(=O)C=C1CC[C@@H]1[C@@H]2[C@@H](O)C[C@@]2(C)[C@H]1C[C@H]1O[C@@H](C3CCCCC3)O[C@]12C(=O)COS(C)(=O)=O
- Activity [2, 6]: Active
- Activity [5]: Toxic

Structure (SMILES): C[C@]12C=CC(=O)C=C1CC[C@@H]1[C@@H]2[C@@H](O)C[C@@]2(C)[C@H]1C[C@H]1O[C@@H](C3CCCCC3)O[C@]12C(=O)CO [DESISOBUTYRYLCICLESONIDE]
- Activity [1]: Dose-Dependent Effect
- Activity [2, 6]: Active
- Activity [5]: Toxic

Structure (SMILES): CC(C)C(=O)NCC(=O)[C@@]12O[C@H](C3CCCCC3)O[C@@H]1C[C@H]1[C@@H]3CCC4=CC(=O)C=C[C@]4(C)[C@H]3[C@@H](O)C[C@@]12C
- Activity [3]: Non-Toxic

Structure (SMILES): C[C@]12C=CC(=O)C=C1CC[C@@H]1[C@@H]2[C@@H](O)C[C@@]2(C)[C@H]1C[C@H]1O[C@@H](C3CCCCC3)O[C@]12C(=O)CI
- Activity [4]: Toxic

Structure (SMILES): CC(C)C(=O)OCC(=O)[C@@]12O[C@H](C3CCCCC3)O[C@@H]1C[C@H]1[C@@H]3CCC4=CC(=O)C=C[C@]4(C)[C@H]3[C@@H](O)C[C@@]12C [CICLESONIDE]
- Activity [1]: Dose-Dependent Effect
- Activity [2]: 5.2 10^5No_unit
- Activity [3]: Non-Toxic

Structure (SMILES): C[C@]12C=CC(=O)C=C1CC[C@@H]1[C@@H]2[C@@H](O)C[C@@]2(C)[C@H]1C[C@H]1O[C@@H](C3CCCCC3)O[C@]12C(=O)CBr
- Activity [4]: Toxic
- Activity [2, 6]: Active

Structure (SMILES): C[C@]12C=CC(=O)C=C1CC[C@@H]1[C@@H]2[C@@H](O)C[C@@]2(C)[C@H]1C[C@H]1O[C@@H](C3CCCCC3)O[C@]12C(=O)CN
- Activity [5]: Toxic

Structure (SMILES): C[C@]12C=CC(=O)C=C1CC[C@@H]1[C@@H]2[C@@H](O)C[C@@]2(C)[C@H]1C[C@H]1O[C@@H](C3CCCCC3)O[C@]12C(=O)CN=[N+]=[N-]
- Activity [1]: Dose-Dependent Effect
- Activity [2]: 2.1 10^5No_unit
- Activity [3]: Non-Toxic
